# Values without a mark were called inactive.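 The calls were made as follows: active = cytochrome c release activity at 50 µM, scaled between control wells and rounded, of 10% or more; inactive = the rest.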
# Test: mitochondrial cyt c release, wild-type CHL-1 – biochemical, cytochrome c ELISA, dry powder, counter-screen for A1 inhibitor project (AID 504407)
# Conditions: CHL-1 isolated mitochondria, at 50 µM, hits give high values
# Outline: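 test system = CHL-1 wild-type mitochondria | medium = AT buffer, 80 mM KCl | timing = 30 min compound treatment, 30 °C | detection = ELISA absorbance at 450 nm, 540 nm corrected | measure = released cytochrome c in supernatant | controls = DMSO negative, tBid positive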
compound,measurement,value
Cn1c(=O)c([N+](=O)[O-])c(Cl)c2ccccc21,cytochrome c release activity,0.1%

# — PubChem BioAssay AID504407 (Broad Institute, 2011)
